As usually defined, the EC50 is the concentration giving half of the maximal effect. The IC50 is the midpoint of a concentration-inhibition curve. Usually CC50 stands for the concentration giving 50% cytotoxicity.

One data set concerns 518A2. Kind of data set: Cytotoxicity against human 518A2 cells. It is filed as functional, cell-based.
The subject of the next data set is A549. Briefly: Cytotoxicity against human A549 cells. It is filed as functional, cell-based.
In data set [1] the test system is Leishmania infantum. Kind of data set: Antiparasitic activity against Leishmania infantum. It is filed as functional, organism-based.
For the next data set, the system named is MCF7. Briefly: Cytotoxicity against human MCF7 cells. It is filed as functional, cell-based.
A further data set concerns 8505C. Briefly: Cytotoxicity against human 8505C cells. It is filed as functional, cell-based.
Data set [2] relates to HT-29. Kind of data set: Cytotoxicity against human HT-29 cells. It is filed as functional, cell-based.
The subject of data set [3] is A2780. Briefly: Cytotoxicity against human A2780 cells. It is filed as functional, cell-based.
For the next data set, the system named is FaDu. Kind of data set: Cytotoxicity against human FADU cells assessed as reduction in cell viability incubated fro 96 hrs by SRB assay. The format is functional, cell-based. (In general: Sulforhodamine B stains cellular protein and so reports cell mass.)
The nature of data set [4]: Selectivity index, ratio of CC50 for human HepG2 cells to IC50 for antileishmanial activity against Leishmania infantum MHOM/BR/70/BH46 intracellular amastigotes infected in canine DH82 cells. It is filed as toxicity, cell-based. The settings on record: read-out: Ratio CC50/IC50. In outline:
(§1)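 SI = CC50 in BGM or HepG2 cells (MTT) divided by the intracellular amastigote IC50.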

The nature of data set [5]: Cytotoxicity in human HepG2 cells assessed as reduction in cell viability incubated for 48 hrs by MTT assay. It is filed as cell-based. An outline of the steps:
(§2)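 MTT colorimetric assay with microscopic monitoring. CC50 is the concentration cytotoxic to 50% of BGM or HepG2 cells. Potassium antimonyl tartrate trihydrate was the positive control.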
A general note: Tetrazolium assays rely on reduction of a dye to a coloured formazan, in cell work by metabolically active cells.

A further data set relates to A-375. Kind of data set: Cytotoxicity against human A375 cells assessed as reduction in cell viability incubated fro 96 hrs by SRB assay. The format is functional, cell-based. The settings on record: A-375, 96 h. An outline of the steps: (§3)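 Sulforhodamine B photometric assay after 96 h treatment. Monolayers were grown in RPMI 1640 with L-glutamine, 10% heat-inactivated FBS and penicillin/streptomycin at 37 °C in humidified 5% CO2. Cut-off was 30 μM, or 60 μM for the parent. EC50 was averaged from at least three independent experiments, each in four replicates. Betulinic acid was the positive standard.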

Data set [6] in a line: Selectivity index, ratio of CC50 for African green monkey BGM cells to IC50 for antileishmanial activity against Leishmania infantum MHOM/BR/70/BH46 intracellular amastigotes infected in canine DH82 cells. The format is toxicity, cell-based. The settings on record: read-out: Ratio CC50/IC50. An outline of the steps:
as §1

A further data set has as its system SW-1736. Kind of data set: Cytotoxicity against human SW1736 cells assessed as reduction in cell viability incubated fro 96 hrs by SRB assay. The format is functional, cell-based. The settings on record: SW-1736, 96 h. An outline of the steps: as §3
Data set [7] deals with A2780. Kind of data set: Cytotoxicity against human A2780 cells assessed as reduction in cell viability incubated fro 96 hrs by SRB assay. The format is functional, cell-based. The settings on record: A2780, 96 h. In outline: as §3
Data set [8] has as its system HT-29. Kind of data set: Cytotoxicity against human HT-29 cells assessed as reduction in cell viability incubated fro 96 hrs by SRB assay. It is filed as functional, cell-based. The following applies: HT-29, 96 h. In outline:
as §3

The nature of data set [9]: Selectivity index, ratio of CC50 for dog DH82 cells to IC50 for antileishmanial activity against Leishmania infantum MHOM/BR/70/BH46 intracellular amastigotes infected in canine DH82 cells. It is filed as toxicity, cell-based. The following applies: read-out: Ratio CC50/IC50. In outline:
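SI = CC50 in DH82 macrophages (MTT) divided by IC50 against intracellular L. infantum BH46 amastigotes.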

The subject of data set [10] is Leishmania infantum. Briefly: Antileishmanial activity against Leishmania infantum MHOM/BR/70/BH46 intracellular amastigotes infected in canine DH82 cells assessed as as inhibition of cell growth at 1000 uM incubated for 48 hrs by ELISA method. It is filed as functional. The following applies: MHOM/BR/70/BH46, DH82, 48 h, read-out: GI. In general terms: In an ELISA, binding on a coated surface is turned into a signal by an enzyme label.

The nature of data set [11]: Cytotoxicity in African green monkey BGM cells assessed as reduction in cell viability incubated for 48 hrs by MTT assay. The format is cell-based. The following applies: chlorocebus aethiops. An outline of the steps: as §2
In data set [12] the test system is Leishmania infantum. Kind of data set: Antileishmanial activity against Leishmania infantum MHOM/BR/70/BH46 intracellular amastigotes infected in canine DH82 cells assessed as as inhibition of cell growth incubated for 48 hrs by ELISA method. The format is functional, organism-based. The settings on record: MHOM/BR/70/BH46, DH82, 48 h. In outline: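 L. infantum BH46 intracellular amastigotes. Phase II testing at 0.1, 1.0, 10 and 100 μM. IC50 is the concentration inhibiting in vitro growth by 50%, taken from dose-response curves (log concentration vs inhibition) run in four replicates. Potassium antimonyl tartrate trihydrate served as positive control.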

Data set [13] can be described thus: Cytotoxicity in dog DH82 cells assessed as reduction in cell viability incubated for 48 hrs by MTT assay. The format is cell-based, Canis lupus familiaris. In outline:
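DH82 canine macrophage viability was monitored microscopically and by MTT colorimetric assay. CC50 is the concentration cytotoxic to 50% of DH82 cells. Potassium antimonyl tartrate trihydrate was the positive control.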

For `CC1(C)CC[C@]2(C(=O)OCc3cn(Cc4cccc(Br)c4)nn3)CC[C@]3(C)C(=CC[C@@H]4[C@@]5(C)CC[C@H](O)[C@@](C)(CO)[C@@H]5CC[C@]43C)[C@@H]2C1`, the EC50 with 518A2, with A549, with MCF7, in the data set on 8505C, in the data set with HT-29 [2] and with A2780 [3] was 3 to 4.1 µM throughout. In addition, the IC50 in the data set with Leishmania infantum [1] is 32 to 34 µM.

Turning to `CC1(C)CC[C@]2(C(=O)OCc3cn(Cc4ccc([N+](=O)[O-])cc4)nn3)CC[C@]3(C)C(=CC[C@@H]4[C@@]5(C)CC[C@H](O)[C@@](C)(COCc6cn(Cc7ccc([N+](=O)[O-])cc7)nn6)[C@@H]5CC[C@]43C)[C@@H]2C1`, the EC50 with FaDu, in the data set with A-375, in the data set with SW-1736, in the data set on A2780 [7] and with HT-29 [8] was greater than 30 µM in each case. The selectivity ratio in [4], in data set [6] and in data set [9] was greater than 38 throughout. The CC50 at 48 h in data set [5], in data set [11] and in [13] was greater than 1000 µM each time. The inhibition of growth at 1000 µM in the data set on Leishmania infantum [10] came out at 58.6%. For the same molecule, in the data set with Leishmania infantum [12], the IC50 came out at 25.9 µM.

As for `CC1(C)CC[C@]2(C(=O)OCc3cn(Cc4cccc([N+](=O)[O-])c4)nn3)CC[C@]3(C)C(=CC[C@@H]4[C@@]5(C)CC[C@H](O)[C@@](C)(CO)[C@@H]5CC[C@]43C)[C@@H]2C1`, the concentration for a half-maximal effect (EC50) with 518A2, in the data set with A549, in the data set on MCF7, in the data set on 8505C, in the data set with HT-29 [2] and in the data set with A2780 [3] was 3 to 4.1 µM throughout.

In the case of `CC1(C)CC[C@]2(C(=O)OCc3cn(Cc4ccc(F)cc4F)nn3)CC[C@]3(C)C(=CC[C@@H]4[C@@]5(C)CC[C@H](O)[C@@](C)(COCc6cn(Cc7ccc(F)cc7F)nn6)[C@@H]5CC[C@]43C)[C@@H]2C1`, the EC50 in the data set on FaDu, with A-375, in the data set on SW-1736, with A2780 [7] and in the data set on HT-29 [8] was greater than 30 µM each time. Besides, the selectivity ratio in data set [4] amounted to 0.7; in [6] it was 0.6; in data set [9], 0.9. The CC50 at 48 h in data set [5] turned out to be 105 µM; in [11], 99.7 µM; in data set [13] it was 140 µM. Besides, in the data set on Leishmania infantum [10], the inhibition of growth at 1000 µM amounted to 52.4%. For the same molecule, the IC50 in the data set on Leishmania infantum [12] is 155 µM.

In the case of `CC1(C)CC[C@]2(C(=O)OCc3cn(Cc4cccc(Cl)c4)nn3)CC[C@]3(C)C(=CC[C@@H]4[C@@]5(C)CC[C@H](O)[C@@](C)(CO)[C@@H]5CC[C@]43C)[C@@H]2C1`, the EC50 in the data set with 518A2, in the data set on A549, with MCF7, in the data set with 8505C, in the data set on HT-29 [2] and in the data set with A2780 [3] was 3 to 4.1 µM throughout.

Take `C#CCOC[C@@]1(C)[C@@H]2CC[C@]3(C)[C@H](CC=C4[C@@H]5CC(C)(C)CC[C@]5(C(=O)OCC#C)CC[C@]43C)[C@@]2(C)CC[C@@H]1O`: the selectivity ratio was 3.7 in [4], 3.5 in [6] and 9 in data set [9]. In addition, the CC50 at 48 h in data set [5] is 104 µM; in [11], 99 µM; in data set [13] it was 259 µM. Further, in the data set with Leishmania infantum [10], the inhibition of growth at 1000 µM was 77.2%. In the data set on Leishmania infantum [12], the IC50 stood at 28.8 µM.
